The results in this text go back to ChEMBL document CHEMBL4020721 (Eur J Med Chem, 2017).

One may read the IC50 as the concentration that inhibits the measured activity by half. A word on the inhibition: it is how much of the control response was suppressed.

Series [1] concerns the target Platelet-derived growth factor receptor alpha (Homo sapiens, UniProt P16234). The experiment in a line: Inhibition of PDGFRalpha (unknown origin) using FAM-labeled peptide as substrate preincubated for 5 to 10 mins followed by substrate/ATP addition measured after 30 to 60 mins by mobility shift assay. An outline of the steps:
(§1)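 Caliper mobility-shift assay with FAM-labeled peptide substrate. Buffer: 50 mM HEPES pH 7.5, 0.0015% Brij-35, 10 mM MgCl2, 2 mM DTT, with kinase-specific enzyme levels. […] Incubation was 30-60 min at 28°C, stopped with EDTA buffer. Read-out was % conversion.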

In series [2] the target is Tyrosine-protein kinase receptor UFO (Homo sapiens, UniProt P30530). Put plainly: Inhibition of Axl (unknown origin) using FAM-labeled peptide as substrate preincubated for 5 to 10 mins followed by substrate/ATP addition measured after 30 to 60 mins by mobility shift assay. An outline of the steps:
as §1

The target in series [3] is Receptor tyrosine-protein kinase erbB-4 (Homo sapiens, UniProt Q15303). The experiment in a line: Inhibition of ERBB4 (unknown origin) using FAM-labeled peptide as substrate preincubated for 5 to 10 mins followed by substrate/ATP addition measured after 30 to 60 mins by mobility shift assay. An outline of the steps: as §1
A short description of series [4]: Intrinsic clearance in rat liver microsomes assessed per mg protein at 1 uM preincubated for 5 mins followed by NADPH addition measured after 5 to 30 mins by LC-MS/MS analysis. The note with it: read-out: CLH. The series is classed as ADME, microsome. The method, boiled down:
(§2)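 Microsomes (0.5 mg/ml) with 1 µM compound were preincubated 5 min at 37°C in 100 mM phosphate buffer pH 7.4, then started with 1 mM NADPH. Samples were taken at 0, 5, 10 and 30 min, quenched with acetonitrile/tinidazole and run by LC-MS/MS. CLint = k / microsomal protein concentration. Midazolam was the positive control.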

The target of series [5] is Proto-oncogene tyrosine-protein kinase Src (Homo sapiens, UniProt P12931). The experiment in a line: Inhibition of c-Src (unknown origin) using FAM-labeled peptide as substrate preincubated for 5 to 10 mins followed by substrate/ATP addition measured after 30 to 60 mins by mobility shift assay. An outline of the steps:
as §1

In series [6] the test system is SNU-5. Put plainly: Antitumor activity against human SNU5 cells xenografted in BALB/c athymic nude mouse assessed as percent tumor regression at 0.3 mg/kg, po administered once daily for 2 weeks. In kind it is functional. An outline of the steps: (§3)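 Nude BALB/c mice, 5-6 weeks old, under SPF conditions, were implanted s.c. in the right flank with 6×10^6 SNU-5 cells. Groups were sorted at 100-200 mm³, n=6, with vehicle controls. Oral dosing once daily for 2 weeks. Percent tumor regression = 100% × (treated day 0 − treated final)/treated day 0. Mean±SEM, Student's t-test.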

In series [7] the target is CYP2D6 (Homo sapiens, UniProt P10635). The experiment in a line: Time dependent irreversible inhibition of CYP2D6 in human liver microsomes at 10 uM preincubated with compound followed by NADPH addition by LC-MS/MS analysis. The series is classed as ADME. The note with it: liver microsomes. An outline of the steps: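 HLM (0.2 mg/ml) with 10 µM compound were preincubated 0, 5, 10 or 20 min at 37°C with 1 mM NADPH or PBS. Substrate cocktail (halved concentrations) plus NADPH was then added for 10 min. Metabolites were measured by LC-MS/MS. Kobs is the slope of relative activity versus preincubation time.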

Series [8] in a line: Intrinsic clearance in human liver microsomes assessed per mg protein at 1 uM preincubated for 5 mins followed by NADPH addition measured after 5 to 30 mins by LC-MS/MS analysis. The note with it: read-out: CLH. In kind it is ADME, microsome. An outline of the steps: as §2
For orientation: Liver microsomes are vesicles of endoplasmic reticulum, rich in cytochrome P450 enzymes.

The target of series [9] is Insulin-like growth factor 1 receptor (Homo sapiens, UniProt P08069). The experiment in a line: Inhibition of IGF1R (unknown origin) using FAM-labeled peptide as substrate preincubated for 5 to 10 mins followed by substrate/ATP addition measured after 30 to 60 mins by mobility shift assay. An outline of the steps:
as §1

The target of series [10] is Ephrin type-B receptor 2 (Homo sapiens, UniProt P29323). Put plainly: Inhibition of EPHB2 (unknown origin) using FAM-labeled peptide as substrate preincubated for 5 to 10 mins followed by substrate/ATP addition measured after 30 to 60 mins by mobility shift assay. An outline of the steps:
as §1

Series [11] deals with SNU-5. The experiment in a line: Antitumor activity against human SNU5 cells xenografted in BALB/c athymic nude mouse assessed as tumor regression at 1 mg/kg, po administered once daily for 2 weeks. The series is classed as functional. An outline of the steps:
as §3

Insulin-like growth factor 1 receptor, sequence (P08069 31-736 limits assumed): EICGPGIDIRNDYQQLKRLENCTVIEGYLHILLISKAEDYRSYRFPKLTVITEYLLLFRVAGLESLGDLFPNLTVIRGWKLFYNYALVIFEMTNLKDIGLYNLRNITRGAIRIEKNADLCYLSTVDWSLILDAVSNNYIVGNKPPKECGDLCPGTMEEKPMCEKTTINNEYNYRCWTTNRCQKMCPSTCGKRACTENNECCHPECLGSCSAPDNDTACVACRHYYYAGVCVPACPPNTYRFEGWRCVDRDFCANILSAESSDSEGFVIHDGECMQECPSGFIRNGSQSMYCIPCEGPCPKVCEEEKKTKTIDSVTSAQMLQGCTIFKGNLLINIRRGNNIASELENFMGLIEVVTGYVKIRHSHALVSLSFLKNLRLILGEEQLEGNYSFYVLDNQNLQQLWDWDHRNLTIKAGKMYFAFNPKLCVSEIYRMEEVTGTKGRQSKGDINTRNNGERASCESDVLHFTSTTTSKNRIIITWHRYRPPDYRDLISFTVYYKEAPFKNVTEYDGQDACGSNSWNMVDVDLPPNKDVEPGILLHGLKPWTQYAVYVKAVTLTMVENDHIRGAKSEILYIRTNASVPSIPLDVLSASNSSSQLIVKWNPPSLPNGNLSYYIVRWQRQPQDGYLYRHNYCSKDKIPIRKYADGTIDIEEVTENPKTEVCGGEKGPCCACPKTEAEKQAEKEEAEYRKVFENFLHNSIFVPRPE
Insulin-like growth factor 1 receptor, sequence (P08069 741-1367 limits assumed): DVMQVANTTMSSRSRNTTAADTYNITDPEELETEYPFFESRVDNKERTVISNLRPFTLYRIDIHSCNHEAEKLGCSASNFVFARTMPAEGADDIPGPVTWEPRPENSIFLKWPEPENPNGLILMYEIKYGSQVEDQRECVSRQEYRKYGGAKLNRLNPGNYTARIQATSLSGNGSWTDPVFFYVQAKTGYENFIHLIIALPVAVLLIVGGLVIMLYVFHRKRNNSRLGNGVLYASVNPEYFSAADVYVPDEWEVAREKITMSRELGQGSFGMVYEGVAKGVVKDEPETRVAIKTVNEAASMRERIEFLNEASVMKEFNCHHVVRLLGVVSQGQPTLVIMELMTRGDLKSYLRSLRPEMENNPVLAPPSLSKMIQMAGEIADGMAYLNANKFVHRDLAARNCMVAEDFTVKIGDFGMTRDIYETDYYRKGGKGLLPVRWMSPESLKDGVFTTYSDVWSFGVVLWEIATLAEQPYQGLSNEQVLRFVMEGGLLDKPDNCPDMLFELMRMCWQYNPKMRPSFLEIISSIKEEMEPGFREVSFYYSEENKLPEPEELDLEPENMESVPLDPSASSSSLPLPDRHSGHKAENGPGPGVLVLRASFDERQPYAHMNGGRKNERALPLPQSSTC
Tyrosine-protein kinase receptor UFO, sequence (P30530 whole entry): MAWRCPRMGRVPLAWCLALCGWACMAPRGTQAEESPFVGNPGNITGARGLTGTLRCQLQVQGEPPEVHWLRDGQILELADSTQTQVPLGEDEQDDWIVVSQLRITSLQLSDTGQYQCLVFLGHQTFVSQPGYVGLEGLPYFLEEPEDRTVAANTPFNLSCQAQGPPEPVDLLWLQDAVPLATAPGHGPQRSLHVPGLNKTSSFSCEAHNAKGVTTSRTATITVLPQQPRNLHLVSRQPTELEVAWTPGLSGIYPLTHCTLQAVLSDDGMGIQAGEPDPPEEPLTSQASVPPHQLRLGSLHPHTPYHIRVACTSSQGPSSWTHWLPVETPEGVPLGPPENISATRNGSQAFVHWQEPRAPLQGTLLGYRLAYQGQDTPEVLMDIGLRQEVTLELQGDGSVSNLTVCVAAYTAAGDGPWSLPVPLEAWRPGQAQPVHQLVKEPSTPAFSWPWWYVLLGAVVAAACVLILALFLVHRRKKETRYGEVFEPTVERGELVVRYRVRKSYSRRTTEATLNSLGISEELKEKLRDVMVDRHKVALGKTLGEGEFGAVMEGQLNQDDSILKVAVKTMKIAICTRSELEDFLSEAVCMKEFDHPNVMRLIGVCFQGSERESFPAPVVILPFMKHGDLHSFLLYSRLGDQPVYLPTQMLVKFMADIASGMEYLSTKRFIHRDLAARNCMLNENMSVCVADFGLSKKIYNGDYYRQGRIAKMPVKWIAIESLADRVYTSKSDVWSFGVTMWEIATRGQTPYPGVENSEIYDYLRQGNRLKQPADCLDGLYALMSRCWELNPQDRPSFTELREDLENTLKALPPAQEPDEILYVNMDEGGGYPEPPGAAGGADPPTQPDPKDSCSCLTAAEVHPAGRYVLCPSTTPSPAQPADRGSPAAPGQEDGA
Proto-oncogene tyrosine-protein kinase Src, sequence (P12931 2-536 limits assumed): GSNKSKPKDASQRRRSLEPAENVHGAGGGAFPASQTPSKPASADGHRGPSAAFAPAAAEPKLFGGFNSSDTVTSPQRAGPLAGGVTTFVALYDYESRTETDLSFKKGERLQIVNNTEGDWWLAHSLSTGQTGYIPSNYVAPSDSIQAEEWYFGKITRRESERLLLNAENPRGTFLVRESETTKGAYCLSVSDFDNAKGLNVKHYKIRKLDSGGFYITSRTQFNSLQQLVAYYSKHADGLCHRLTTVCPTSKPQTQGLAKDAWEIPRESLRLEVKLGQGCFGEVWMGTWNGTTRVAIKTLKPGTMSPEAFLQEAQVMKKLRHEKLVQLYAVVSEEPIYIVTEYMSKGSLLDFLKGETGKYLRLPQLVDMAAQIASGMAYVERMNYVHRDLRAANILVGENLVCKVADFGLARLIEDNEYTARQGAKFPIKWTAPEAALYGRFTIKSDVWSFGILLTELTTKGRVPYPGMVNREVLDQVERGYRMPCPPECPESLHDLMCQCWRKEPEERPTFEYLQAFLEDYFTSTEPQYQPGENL
Ephrin type-B receptor 2, sequence (P29323 whole entry): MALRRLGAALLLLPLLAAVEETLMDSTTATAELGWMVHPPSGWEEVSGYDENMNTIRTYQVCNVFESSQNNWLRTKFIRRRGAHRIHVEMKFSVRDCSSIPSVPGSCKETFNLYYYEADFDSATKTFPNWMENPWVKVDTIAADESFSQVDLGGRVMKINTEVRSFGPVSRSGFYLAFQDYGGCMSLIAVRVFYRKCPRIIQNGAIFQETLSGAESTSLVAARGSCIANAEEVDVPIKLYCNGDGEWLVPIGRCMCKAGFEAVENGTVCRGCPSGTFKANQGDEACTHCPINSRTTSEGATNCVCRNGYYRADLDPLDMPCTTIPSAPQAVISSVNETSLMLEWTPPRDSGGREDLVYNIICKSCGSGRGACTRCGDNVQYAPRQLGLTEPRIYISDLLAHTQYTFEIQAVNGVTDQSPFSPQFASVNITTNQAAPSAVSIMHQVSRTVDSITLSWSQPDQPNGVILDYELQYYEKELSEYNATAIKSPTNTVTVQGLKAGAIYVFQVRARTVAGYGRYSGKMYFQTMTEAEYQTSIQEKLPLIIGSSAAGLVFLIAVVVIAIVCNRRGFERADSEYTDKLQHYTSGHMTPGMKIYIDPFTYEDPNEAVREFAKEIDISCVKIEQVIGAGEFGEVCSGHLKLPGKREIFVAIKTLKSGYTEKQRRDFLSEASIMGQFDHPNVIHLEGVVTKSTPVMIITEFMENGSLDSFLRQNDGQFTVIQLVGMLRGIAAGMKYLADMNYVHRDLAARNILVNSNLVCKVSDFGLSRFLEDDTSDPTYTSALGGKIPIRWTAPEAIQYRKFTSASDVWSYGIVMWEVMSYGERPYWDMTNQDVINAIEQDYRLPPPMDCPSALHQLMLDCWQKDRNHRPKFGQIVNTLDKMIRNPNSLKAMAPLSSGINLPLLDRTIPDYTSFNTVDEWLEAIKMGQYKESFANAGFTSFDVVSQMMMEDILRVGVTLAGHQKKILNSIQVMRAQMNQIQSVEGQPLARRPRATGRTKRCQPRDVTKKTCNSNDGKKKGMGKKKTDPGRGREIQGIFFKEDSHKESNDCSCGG
Platelet-derived growth factor receptor alpha, sequence (P16234 whole entry): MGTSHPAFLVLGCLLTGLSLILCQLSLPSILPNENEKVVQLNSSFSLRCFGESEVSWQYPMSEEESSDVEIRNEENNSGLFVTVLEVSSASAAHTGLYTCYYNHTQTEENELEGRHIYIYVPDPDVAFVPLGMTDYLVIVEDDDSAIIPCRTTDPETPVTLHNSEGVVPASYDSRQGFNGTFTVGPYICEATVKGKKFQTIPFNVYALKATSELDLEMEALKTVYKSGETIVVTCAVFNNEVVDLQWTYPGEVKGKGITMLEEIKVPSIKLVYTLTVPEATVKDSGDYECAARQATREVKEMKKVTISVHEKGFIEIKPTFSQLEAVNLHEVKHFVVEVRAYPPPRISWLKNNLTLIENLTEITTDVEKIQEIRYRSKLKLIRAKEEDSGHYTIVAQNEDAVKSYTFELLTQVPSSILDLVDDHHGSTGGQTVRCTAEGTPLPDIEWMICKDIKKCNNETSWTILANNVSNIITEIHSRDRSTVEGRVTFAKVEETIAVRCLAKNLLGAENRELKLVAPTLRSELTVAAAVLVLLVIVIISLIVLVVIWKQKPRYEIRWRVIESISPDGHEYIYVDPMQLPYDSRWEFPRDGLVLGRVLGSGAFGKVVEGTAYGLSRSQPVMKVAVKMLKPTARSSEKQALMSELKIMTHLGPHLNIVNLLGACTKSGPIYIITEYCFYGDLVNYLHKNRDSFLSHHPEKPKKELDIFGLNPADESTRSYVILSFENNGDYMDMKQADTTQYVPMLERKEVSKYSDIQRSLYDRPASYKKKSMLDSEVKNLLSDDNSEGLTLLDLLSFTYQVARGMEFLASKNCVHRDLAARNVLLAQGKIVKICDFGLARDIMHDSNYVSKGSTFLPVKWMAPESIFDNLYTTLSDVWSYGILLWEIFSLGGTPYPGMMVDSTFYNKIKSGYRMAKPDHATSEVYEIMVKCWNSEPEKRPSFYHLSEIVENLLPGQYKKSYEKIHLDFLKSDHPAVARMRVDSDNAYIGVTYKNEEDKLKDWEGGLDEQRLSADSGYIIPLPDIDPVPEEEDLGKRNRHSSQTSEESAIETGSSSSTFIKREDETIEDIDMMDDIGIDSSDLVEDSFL

As to `CC(c1cc2cc(-c3cnn(C)c3)cnc2cc1F)n1nnc2ncc(-c3cnn(CCO)c3)nc21` (stereo in doubt; 14), the IC50 in series [1] was 2.36 µM; in series [2], 1.07 µM; in series [3] it was more than 30 µM; in series [5], 17.1 µM; in series [9] it was more than 30 µM; in [10], more than 30 µM. Moreover, the microsomal CLint at 1 µM in series [4] and in series [8] was 5 µL/min/mg each time. For the same compound, the Activity in series [6] amounted to 34%; in [11] it was 79.2%. Further, the inhibition at 10 µM in [7] is less than 50%.
